From paper PMC8361981 (Chemistry (Weinheim an Der Bergstrasse, Germany), 2021)

Key:
[1] = Cytotoxicity in MT-4 cells; format: cell-based; details: human
Method in brief: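 Cytostatic read-out alongside the HIV cytopathicity assay. CC50 is the concentration that inhibits CD4 T cell proliferation by 50 %. Selectivity index is CC50/EC50.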

HIV-2 (ROD) = assay: Anti-HIV-2; format: cell-based; details: Human immunodeficiency virus 2, CD4+ T cell, read-out: EC50 HIV-2/ROD
HIV-1 (NL4.3) = assay: Anti-HIV-1; format: cell-based; details: for EC50: Human immunodeficiency virus 1, CD4+ T cell, read-out: EC50 HIV-1/NL4.3
[2] = target: recombinant HIV-1 IIIB gp120 (Human immunodeficiency virus type 1 group M subtype B, UniProt P04578); assay: Surface plasmon resonance; format: binding
Method in brief: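 Recombinant HIV-1 IIIB gp120, produced in Chinese hamster ovary cells, was immobilised as a monomer on a sensor chip. Test compound was passed over at 0.1–6.25 μM in two-fold dilution steps. Real-time binding responses were fitted to a 1:1 Langmuir model to obtain affinity and kinetic constants.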

[3] = Cell viability of compound-treated, uninfected RD cells; format: cell-based; details: human, uninfected rhabdomyosarcoma (RD) cells
Method in brief: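 Compound-treated, uninfected RD cells run in a setup parallel to the EV71 BrCr cytopathic-effect reduction assay in RD cells. CC50 is the concentration giving a 50 % reduction in cell viability. Selectivity index is CC50/EC50.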

[4] = system: EV71 BrCr laboratory-adapted strain; assay: Anti-EV71 assay, BrCr laboratory-adapted strain in RD cells; format: cell-based, Enterovirus A71
Method in brief: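 Enterovirus A71 BrCr (laboratory-adapted) was grown in rhabdomyosarcoma (RD) cells with test compound. EC50 is the concentration reducing virus-induced cytopathic effect by 50%. CC50 is the 50% loss of viability in compound-treated, uninfected RD cells run in a similar setup. SI = CC50/EC50.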

SMILES | CC50 at 5 days [1] [µM] | EC50 (HIV-2 (ROD)) [µM] | EC50 (HIV-1 (NL4.3)) [µM] | SI selectivity index (CC50/EC50) (HIV-1 (NL4.3); anti-HIV, Table 1) | Kd [2] [µM] | kd ([2]; SPR, 1:1 Langmuir model, four replicates, 25 °C) | binding to gp120 (in words) ([2]; SPR, concentration-dependent) | kon ([2]; read-out: ka) [M⁻¹ s⁻¹] | CC50 at 3 days [3] [µM] | SI selectivity index (CC50/EC50) ([4]; EV71 BrCr in RD cells, Table 3) | EC50 ([4]; Enterovirus A, EV71, RD, read-out: EC50 EV71 BrCr) [µM]
CN[C@@H]1[C@H](O[C@@H]2OC[C@@H](O)[C@H](O)[C@H]2O)[C@@H](O)[C@H](O[C@H]2c3cc(C)c(C(=O)N[C@H](C)C(=O)O)c(O)c3-c3c(cc4c(c3O)C(=O)c3cc(OC)cc(O)c3C4=O)[C@@H]2O)O[C@@H]1C [Pradimicin A (PRM‐A), Pradimicin A] | > 100 | 5.9 ± 3.7 | 3.3 ± 1.2 | > 30.3 | 6.52 ± 0.11 | 12.64±2.92 (10^−3)(1/s) | binds to gp120 | 1930 ± 420 |  |  | 
C[C@H](Cn1cnc2c(N)ncnc21)OCP(=O)(O)O [Tenofovir (PMPA), Tenofovir] | > 100 | 1 | 4.74 |  |  |  |  |  |  |  | 
CCOC(=O)c1ccc(OCCC2CCN(c3ccc(C)nn3)CC2)cc1 [Pirodavir] |  |  |  |  |  |  |  |  | > 100 | >333 | 0.3 ± 0.1
